{"source": "ChEMBL document CHEMBL4368903", "about": "“Identification of GSK3186899/DDD853651 as a Preclinical Development Candidate for the Treatment of Visceral Leishmaniasis” (J Med Chem, 2019)", "key": {"[1]": {"assay": "Cardiotoxicity in Crl:WI(Han) rat up to 1000 mg/kg, po via gavage", "type": "toxicity, organism-based", "details": "in vivo", "how_it_was_run": "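Conscious unrestrained telemetered male CRL:WI(Han) rats given a single oral dose of vehicle or test article up to 1000 mg/kg. Cardiovascular and electrocardiographic parameters monitored.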"}, "[2]": {"assay": "Solubility of compound in fasted simulated intestinal fluid at 1 mg after 4 hrs by HPLC-UV analysis", "type": "physicochemical", "details": "fasted simulated intestinal fluid", "how_it_was_run": "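1 mg solid shaken in 1 mL FaSSIF (3 mM sodium taurocholate, 0.75 mM lecithin, phosphate buffer pH 6.5) at 900 rpm for 4 h at room temperature, then filtered. Supernatant quantified by HPLC-UV against single-point DMSO calibration. Range 1–1000 μg/mL.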"}, "[3]": {"assay": "Toxicity in Crl:WI(Han) rat assessed as increase in triglycerides levels at 300 mg/kg/day, po via gavage for 7 days", "type": "organism-based", "details": "in vivo, 168 h", "how_it_was_run": "(§1)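 Male Crl:WI(Han) rats given oral gavage daily for 7 days at 100, 300 and 1000 mg/kg/day. Clinical signs, macroscopic findings, clinical pathology versus controls, and a liver gene expression panel for hepatic toxicity mechanisms.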"}, "[4]": {"assay": "Kinetic aqueous solubility of the compound in phosphate buffer at pH 7.4 by CLND assay", "type": "physicochemical", "details": "phosphate buffer, read-out: Kinetic_solubility", "how_it_was_run": "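From 10 mM DMSO stock diluted 1:20 into pH 7.4 PBS, equilibrated 1 h at RT, filtered. Filtrate quantified by calibrated flow-injection CLND. Dynamic range 1–500 μM.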"}, "[5]": {"assay": "Mutagenicity in Salmonella typhimurium at 1500 ug/plate by Ames test", "type": "toxicity", "details": "salmonella enterica subsp. enterica serovar typhimurium"}, "[6]": {"assay": "Ratio of AUC (0 to 24 hrs) in conscious unrestrained telemetered Crl:WI(Han) rat at 300 mg/kg/day, po via gavage for 7 days measured on day 7 to AUC (0 to 24 hrs) in Leishmania donovani LV9 amastigotes infected BALB/c mouse at 25 mg/kg, po administered bid for 10 days measured on day 10", "type": "ADME, organism-based", "details": "in vivo, read-out: TI", "how_it_was_run": "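Index = AUC0–24 on day 7 of the rat study / AUC0–24 on day 10 of the mouse efficacy model. Rat arm: male Crl:WI(Han) rats, oral gavage once daily for 7 days at 100, 300 or 1000 mg/kg/day. Mouse arm: female BALB/c infected i.v. with ~2×10^7 L. donovani LV9 amastigotes, dosed orally twice daily for 10 days from day 7 post-infection in 0.5% HPMC, 0.4% Tween 80, 0.5% benzyl alcohol.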"}, "[7]": {"assay": "Toxicity in Crl:WI(Han) rat assessed as drug tolerability dose at 100 to 1000 mg/kg/day, po via gavage for 7 days", "type": "organism-based", "details": "in vivo, read-out: Activity", "how_it_was_run": "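Male Crl:WI(Han) rats dosed by oral gavage once daily in a 7-day repeat-dose study at 100, 300 and 1000 mg/kg/day. Tolerated doses judged from in-life and clinical signs, macroscopic observations, histopathology, clinical pathology and liver gene expression profiling versus controls.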"}, "[8]": {"assay": "Toxicity in Crl:WI(Han) rat assessed as increase in ALP at 1000 mg/kg/day, po via gavage for 7 days", "type": "organism-based", "details": "in vivo, 168 h", "how_it_was_run": "as §1"}, "Leishmania donovani [9]": {"test_system": "Leishmania donovani", "assay": "Antileishmanial activity against Leishmania donovani […] in human THP1 cells by intramacrophage assay", "type": "functional, organism-based", "details": "Leishmania donovani, THP-1"}, "[10]": {"assay": "Toxicity in Crl:WI(Han) rat assessed as decrease in hemoglobin levels at 300 to 1000 mg/kg/day, po via gavage for 7 days", "type": "organism-based", "details": "in vivo, 168 h"}, "[11]": {"assay": "Toxicity in Crl:WI(Han) rat assessed as increase in plasma glucose levels at 1000 mg/kg/day, po via gavage for 7 days", "type": "organism-based", "details": "in vivo, 168 h", "how_it_was_run": "as §1"}, "[12]": {"assay": "Toxicity in Crl:WI(Han) rat assessed as decrease in HCT levels at 300 to 1000 mg/kg/day, po via gavage for 7 days", "type": "organism-based", "details": "in vivo, 168 h"}, "[13]": {"target": "Cyclin-dependent kinase 2 (Homo sapiens) (UniProt P24941)", "assay": "Inhibition of human CDK2 by kinobeads-based assay"}, "[14]": {"assay": "Therapeutic index, ratio of fCmax in conscious unrestrained telemetered Crl:WI(Han) rat at 300 mg/kg/day, po via gavage for 7 days measured on day 1 to fCmax in Leishmania donovani LV9 amastigotes infected BALB/c mouse at 25 mg/kg, po administered bid for 10 days measured on day 1", "type": "organism-based", "details": "in vivo, read-out: TI", "how_it_was_run": "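Index = free Cmax on day 1 of the rat cardiovascular study / free Cmax on day 1 of the mouse efficacy model. Rat arm: conscious, unrestrained, telemetered male CRL:WI(Han) rats given a single oral dose (up to 1000 mg/kg). Mouse arm: female BALB/c infected i.v. with L. donovani LV9 amastigotes, dosed orally twice daily from day 7 post-infection in 0.5% HPMC, 0.4% Tween 80, 0.5% benzyl alcohol.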"}, "Leishmania donovani [15]": {"test_system": "Leishmania donovani", "assay": "Antileishmanial activity against Leishmania donovani LV9 amastigotes infected in BALB/c mouse assessed as suppression of parasite load within liver at 25 mg/kg, po administered bid for 10 days relative to control", "type": "functional", "how_it_was_run": "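Female BALB/c mice, 5 per group, infected i.v. with about 2×10^7 L. donovani LV9 amastigotes harvested from infected hamster spleen. Oral dosing starts day 7 post-infection, in 0.5% HPMC/0.4% Tween 80/0.5% benzyl alcohol, or 10% DMSO/60% PEG400/30% water for the 5-day 50 mg/kg regimen. Dosing solutions made fresh daily. Killed day 14 (5-day) or 19 (10-day). Liver smears give LDU (amastigotes/500 nucleated cells × organ weight). Mean LDU compared with vehicle control gives % suppression.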"}, "[16]": {"assay": "Toxicity in Crl:WI(Han) rat assessed as decrease in RBC levels at 300 to 1000 mg/kg/day, po via gavage for 7 days", "type": "organism-based", "details": "in vivo, 168 h"}, "[17]": {"assay": "Toxicity in Crl:WI(Han) rat assessed as decrease in albumin levels at 300 mg/kg/day, po via gavage for 7 days", "type": "organism-based", "details": "in vivo, 168 h"}, "[18]": {"assay": "Intrinsic clearance in CD1 mouse liver microsomes at 0.5 uM after 3 to 30 mins in presence of NADPH by UPLC-MS/MS analysis", "type": "ADME, Microsome", "how_it_was_run": "(§2)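 0.5 μM compound with female CD1 mouse or human liver microsomes, started with excess NADPH in 50 mM potassium phosphate pH 7.4. Aliquots at 0, 3, 6, 9, 15 and 30 min quenched in acetonitrile with internal standard. UPLC-MS/MS; rate constant from exponential decay of compound/IS ratio. Verapamil as positive control.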"}, "[19]": {"target": "Voltage-gated inwardly rectifying potassium channel KCNH2 (Homo sapiens, UniProt Q12809)", "sequence (Q12809 whole entry)": "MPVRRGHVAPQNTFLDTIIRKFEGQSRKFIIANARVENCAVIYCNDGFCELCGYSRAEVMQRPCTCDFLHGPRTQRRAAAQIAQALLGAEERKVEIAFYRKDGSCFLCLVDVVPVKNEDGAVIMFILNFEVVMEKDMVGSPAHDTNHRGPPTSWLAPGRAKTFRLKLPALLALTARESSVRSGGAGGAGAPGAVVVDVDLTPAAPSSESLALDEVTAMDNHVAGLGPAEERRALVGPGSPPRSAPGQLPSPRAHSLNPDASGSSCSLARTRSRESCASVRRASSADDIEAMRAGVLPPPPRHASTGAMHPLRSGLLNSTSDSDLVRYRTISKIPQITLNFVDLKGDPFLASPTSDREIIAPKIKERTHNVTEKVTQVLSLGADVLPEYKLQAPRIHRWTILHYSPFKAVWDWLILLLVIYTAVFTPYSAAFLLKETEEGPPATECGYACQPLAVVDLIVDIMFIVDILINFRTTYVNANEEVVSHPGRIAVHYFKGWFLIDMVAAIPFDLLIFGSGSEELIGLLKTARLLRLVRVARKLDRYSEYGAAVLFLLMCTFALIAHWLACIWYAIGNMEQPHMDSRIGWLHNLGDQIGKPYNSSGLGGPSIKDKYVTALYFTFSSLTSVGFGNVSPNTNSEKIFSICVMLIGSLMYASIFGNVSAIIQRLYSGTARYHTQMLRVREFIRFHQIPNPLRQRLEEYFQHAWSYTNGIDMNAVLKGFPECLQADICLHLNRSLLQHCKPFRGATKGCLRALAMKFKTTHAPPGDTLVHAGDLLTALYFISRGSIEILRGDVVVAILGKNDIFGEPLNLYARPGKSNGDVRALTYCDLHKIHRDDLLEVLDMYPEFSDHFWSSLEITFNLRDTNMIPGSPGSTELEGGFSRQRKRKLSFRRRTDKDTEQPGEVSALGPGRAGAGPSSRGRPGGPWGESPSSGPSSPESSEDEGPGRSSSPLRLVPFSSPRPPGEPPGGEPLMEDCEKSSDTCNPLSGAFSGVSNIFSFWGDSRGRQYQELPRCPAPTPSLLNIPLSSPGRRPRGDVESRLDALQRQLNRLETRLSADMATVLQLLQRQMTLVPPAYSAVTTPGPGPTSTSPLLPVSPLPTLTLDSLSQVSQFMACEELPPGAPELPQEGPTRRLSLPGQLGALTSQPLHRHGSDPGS", "assay": "Inhibition of human ERG by patch clamp assay"}, "[20]": {"assay": "Toxicity in Crl:WI(Han) rat assessed as effect on macro observations parameters at 100 to 1000 mg/kg/day, po via gavage for 7 days", "type": "organism-based", "details": "in vivo, 168 h", "how_it_was_run": "as §1"}, "[21]": {"assay": "Toxicity in Crl:WI(Han) rat assessed as decrease in calcium levels at 1000 mg/kg/day, po via gavage for 7 days", "type": "organism-based", "details": "in vivo, 168 h"}, "[22]": {"assay": "Intrinsic clearance in human liver microsomes at 0.5 uM after 3 to 30 mins in presence of NADPH by UPLC-MS/MS analysis", "type": "ADME, Microsome", "how_it_was_run": "as §2"}, "[23]": {"assay": "Toxicity in Crl:WI(Han) rat assessed as effect on life and clinical signs at 100 to 1000 mg/kg/day, po via gavage for 7 days", "type": "organism-based", "details": "in vivo, 168 h", "how_it_was_run": "as §1"}, "Cytochrome P450 3A4": {"target": "Cytochrome P450 3A4 (Homo sapiens, UniProt P08684)", "sequence (P08684 whole entry)": "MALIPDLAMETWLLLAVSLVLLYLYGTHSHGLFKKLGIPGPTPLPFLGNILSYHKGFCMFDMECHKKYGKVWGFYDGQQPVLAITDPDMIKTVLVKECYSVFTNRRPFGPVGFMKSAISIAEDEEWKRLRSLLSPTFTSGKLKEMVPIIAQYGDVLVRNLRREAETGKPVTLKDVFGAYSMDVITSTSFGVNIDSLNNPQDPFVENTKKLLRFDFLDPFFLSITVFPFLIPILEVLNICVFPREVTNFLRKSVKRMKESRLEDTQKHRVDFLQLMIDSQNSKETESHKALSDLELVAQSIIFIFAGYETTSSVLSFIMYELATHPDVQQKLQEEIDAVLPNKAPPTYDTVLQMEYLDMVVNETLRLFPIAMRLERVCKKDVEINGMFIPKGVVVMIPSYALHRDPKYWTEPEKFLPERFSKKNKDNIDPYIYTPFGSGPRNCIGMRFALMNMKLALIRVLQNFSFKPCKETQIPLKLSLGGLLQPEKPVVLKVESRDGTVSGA", "assay": "Inhibition of CYP3A4 in human liver microsomes using midazolam as substrate preincubated for 20 mins followed by substrate addition and measured after 5 mins by LC-MS/MS analysis", "type": "ADME", "how_it_was_run": "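Pooled human liver microsomes (final 0.1 mg/mL) with midazolam marker substrate, monitoring CYP3A4-specific metabolite. Test compound at eight concentrations, 0.1–100 μM, final organic ≤0.5%. Preincubated at 37 °C for 20 min, then substrate or cofactor added and incubated 5 min at 37 °C. Stopped with ice-cold acetonitrile; LC-MS/MS read-out gives pIC50.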"}, "Lymphoma cell line": {"test_system": "Lymphoma cell line", "assay": "Clastogenicity in mouse Lymphoma cells at 120 ug/ml", "type": "toxicity, cell-based"}, "[24]": {"assay": "Toxicity in Crl:WI(Han) rat assessed as effect on liver gene expression in liver at 100 to 1000 mg/kg/day, po via gavage for 7 days", "type": "organism-based", "details": "in vivo, 168 h", "how_it_was_run": "as §1"}, "[25]": {"assay": "Toxicity in rabbit cardiac ventricular wedge assessed as QT shortening at 30 uM relative to control", "type": "tissue-based, Oryctolagus cuniculus, Cardiac ventricle"}, "[26]": {"assay": "Toxicity in Crl:WI(Han) rat assessed as increase in CYP1A1 gene expression in liver at 100 to 1000 mg/kg/day, po via gavage for 7 days", "type": "organism-based", "details": "in vivo, 168 h", "how_it_was_run": "as §1"}, "[27]": {"assay": "Toxicity in Crl:WI(Han) rat assessed as decrease in total protein levels at 300 mg/kg/day, po via gavage for 7 days", "type": "organism-based", "details": "in vivo, 168 h"}}, "note": "pEC50, pIC50: −log10 of the molar value. Activity calls are given as the source filed them. No cut-off for these calls is given here.", "data": [{"smiles": "C[C@H]1CN(c2n[nH]c3nc(N[C@H]4CC[C@H](NS(=O)(=O)CCC(F)(F)F)CC4)ncc23)CCO1", "note": "[GSK-3186899]", "values": [{"measurement": "Activity", "setting": "[1]", "value": "Non-Toxic"}, {"measurement": "solubility at 4 h", "setting": "[2]", "value": "17 to 64", "unit": "µg/mL"}, {"measurement": "Activity", "setting": "[3]", "value": "Toxic"}, {"measurement": "solubility kinetic", "setting": "[4]", "value": 99, "unit": "µM"}, {"measurement": "Activity", "setting": "[5]", "value": "Non-Toxic"}, {"measurement": "selectivity ratio", "setting": "[6]", "value": 13}, {"measurement": "MTD at 168 h", "setting": "[7]", "value": "100 to 1000", "unit": "mg/kg"}, {"measurement": "Activity", "setting": "[8]", "value": "Toxic"}, {"measurement": "pEC50", "setting": "Leishmania donovani [9]", "value": 5.90}, {"measurement": "Activity", "setting": "[10]", "value": "Toxic"}, {"measurement": "Activity", "setting": "[11]", "value": "Toxic"}, {"measurement": "Activity", "setting": "[12]", "value": "Toxic"}, {"measurement": "inhibition", "setting": "[13]", "value": "inactive"}, {"measurement": "selectivity ratio", "setting": "[14]", "value": 3}, {"measurement": "Activity", "setting": "Leishmania donovani [15]", "value": ">95", "unit": "%"}, {"measurement": "Activity", "setting": "[16]", "value": "Toxic"}, {"measurement": "Activity", "setting": "[17]", "value": "Toxic"}, {"measurement": "CLH", "setting": "[18]", "value": "< 0.5", "unit": "mL/min/g"}, {"measurement": "pIC50", "setting": "[19]", "value": "< 4.52"}, {"measurement": "Activity", "setting": "[20]", "value": "Non-Toxic"}, {"measurement": "Activity", "setting": "[21]", "value": "Toxic"}, {"measurement": "CLH", "setting": "[22]", "value": 0.7, "unit": "mL/min/g"}, {"measurement": "Activity", "setting": "[23]", "value": "Non-Toxic"}, {"measurement": "pIC50", "setting": "Cytochrome P450 3A4", "value": "< 4.40"}, {"measurement": "Activity", "setting": "Lymphoma cell line", "value": "Non-Toxic"}, {"measurement": "Activity", "setting": "[24]", "value": "Non-Toxic"}, {"measurement": "Activity", "setting": "[25]", "value": 8.9, "unit": "%"}, {"measurement": "Activity", "setting": "[26]", "value": "Non-Toxic"}, {"measurement": "Activity", "setting": "[27]", "value": "Toxic"}]}]}
